Screening data (PubChem)
NPY-Y1 PAM-ag: human NPY-Y1 potentiation or agonism, primary screen; AID 1304; NPY-Y1 expressing cells, potentiator/agonist activation; P25929; actives 0.37% (n = 220,000); activation, % at 3.6 µM; in the data active means activation above about 33%, passing the limit was not always enough;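 further: cells stimulated with NPY at EC10 then isoproterenol at EC100; 0% = low agonist plus stimulus and 100% = saturating agonist plus stimulus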
NPY Y2 blocker: NPY-Y2 (human) receptor antagonism | P49146 | NPY-Y2 expressing cells, antagonist mode | inhibition, % at 2.7 µM | actives 0.99% (n = 140,000);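 further: 0% = vehicle with agonist challenge and 100% = reference antagonist with challenge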
Target sequence (P49146 whole entry, looked up): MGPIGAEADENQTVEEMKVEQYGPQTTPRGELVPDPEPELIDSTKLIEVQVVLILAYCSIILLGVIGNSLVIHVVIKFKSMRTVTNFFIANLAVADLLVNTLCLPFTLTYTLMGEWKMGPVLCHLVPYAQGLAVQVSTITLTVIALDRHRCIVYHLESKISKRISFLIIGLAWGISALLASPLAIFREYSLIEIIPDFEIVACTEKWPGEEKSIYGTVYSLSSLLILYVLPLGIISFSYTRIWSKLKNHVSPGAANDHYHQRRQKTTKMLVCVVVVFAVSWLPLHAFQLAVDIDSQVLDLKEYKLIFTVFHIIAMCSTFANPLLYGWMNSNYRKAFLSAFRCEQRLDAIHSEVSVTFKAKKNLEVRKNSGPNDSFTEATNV
NPY2 pot ag: human NPY-Y2 potentiation or agonism, primary screen; AID 1359; cells expressing NPY-Y2, potentiator/agonist read-out; actives 0.45% (n = 220,000); activation, % at 3.6 µM; in the data active means activation above about 27%;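 further: cells stimulated with NPY near EC25 plus isoproterenol at EC100; 0% = vehicle plus submaximal agonist and 100% = vehicle plus saturating agonist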
NPY Y1 blocker: blocks the human neuropeptide Y Y1 receptor; actives 1% (n = 200,000); inhibition, % at 3.6 µM; HEK293-CNG Y1 cells, membrane potential fluorescence; NPY at EC95, then isoproterenol;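 active means inhibition above the campaign mean inhibition of all tested compounds plus 3 SD, cut at about 20% in these data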;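 further: 0% = DMSO wells given NPY plus isoproterenol and 100% = isoproterenol alone without NPY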
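Test system: HEK293 cells co-expressing NPY Y1 receptor and cyclic-nucleotide gated channel; Also added: NPY (25 nM), isoproterenol (1 µM), Ro 20-1724 (25 µM); Compound dosing: one concentration, 3.6 µM, in 0.4% DMSO; Timing: dye 3 h, compound 60 min room temperature, stimulation 45 min; Technique: Membrane-potential fluorescent dye readout.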
RAM inhibit: yeast RAM network inhibition | S. cerevisiae dse1pr::URA3 reporter, 5-FOA growth OD615, 2 d; analog-sensitive cbk1-as2 kinase mutant strain | inhibition, % at 50 µM | AID 868 | actives 1.8% (n = 190,000);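 active means inhibition above a set limit, 3 SD over mean compound inhibition, cut at about 8.4% in these data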;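 further: 0% = DMSO-only wells with no growth and 100% = 10 µM 1-NA-PP1 full growth; inhibition rescues growth on 5-FOA so higher OD means more RAM inhibition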
WT yeast gro inh: growth inhibition of WT yeast, mitochondrial fusion screen. mitochondrial fusion phenotypic screen, WT strain. inhibition, % at 10 µM. actives 2.1% (n = 190,000). AID 1362; in the data active means inhibition above about 58%; tested in S. cerevisiae
NPY-Y1 ant conf: confirmation of human neuropeptide Y receptor Y1 antagonists | AID 1254 | actives 21% (n = 1,200) | inhibition, % at 3.6 µM | shares compounds with NPY Y1 blocker | HEK293-CNG NPY-Y1, membrane potential fluorescence, cAMP; NPY challenge against isoproterenol-raised cAMP; in the data active means inhibition above about 20%;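 further: 0% = vehicle with agonist plus stimulus and 100% = stimulus alone without agonist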
NPY2 antag ctr: counter-screen for NPY-Y1 antagonists: human NPY-Y2 antagonism | shares compounds with NPY Y1 blocker | HEK293 NPY-Y2 CNG membrane potential fluorescence; cells given NPY, then isoproterenol | inhibition, % at 3.6 µM | actives 28% (n = 1,200) | AID 1255;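 further: 0% = DMSO with agonist challenge and 100% = reference antagonist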
Active calls of the source: *; · = no result shown. This is a sample that favours compounds with a hit; in the whole collection about 4.9% have one here. Unless noted, no stated cut-off is given here; in the data, active means inhibition above about 17%; inactive means the rest.

SMILES	NPY-Y1 PAM-ag	NPY Y2 blocker	NPY2 pot ag	NPY Y1 blocker	RAM inhibit	WT yeast gro inh	NPY-Y1 ant conf	NPY2 antag ctr
CC(C)COC(=O)Nc1ccc(C(=O)O)cc1	4	0	-21	4	0	·	·	·
CCOC(=O)c1c(CNCCN(CC)CC)n(C)c2cc(Br)c(OC)cc12	-17	13	-27	27*	1	5	11	15
CCOC(=O)c1ccc(NC(=S)N2CCCC(C)C2)cc1 (configuration not stated)	7	·	3	0	0	12	·	·
Cc1ccc(-c2nnc(N3CCC(C)CC3)c3ccccc23)cc1	-3	·	-3	29*	0	58	12	7
c1ccc(-n2cc(CN3CCCC(CN4CCCC4)C3)c(-c3ccc4c(c3)OCO4)n2)cc1 (configuration not stated)	-36	·	-25	32*	-1	-10	14	27*
Cc1[nH]n(C(N)=S)c(=O)c1C(c1ccccc1)C(C#N)C#N (configuration not stated)	-2	8	-4	-5	-1	10	·	·
Cc1ccc(SCCC(=O)OCC(=O)NCC2CCCCC2)cc1	-64	·	-36	36*	2	17	14	9
COc1ccc(C(=O)C2CCCN(Cc3ccc(C#CCCO)cc3)C2)c(OC)c1 (configuration not stated)	-4	·	-4	5	0	3	·	·
CCCOc1cc(N(CC)CC)ccc1/C=C(/C#N)c1nc2ccc(C)cc2[nH]1	25	2	27	2	4	7	·	·
CC(Nc1nc(N2CCNCC2)nc2ccccc12)c1ccccc1 (configuration not stated)	-4	·	-6	25*	-1	23	28*	35*
CC1CN(S(=O)(=O)c2cccc(C(F)(F)F)c2)CC(C)O1 (configuration not stated)	12	·	0	·	·	·	·	·
Cc1cc(CCN2CCC(=O)NC2=S)ccc1OC(C)C	-25	7	-24	4	1	-9	·	·
Cc1ccc(CSc2ncccc2C(=O)O)cc1	-21	12	-15	23*	1	-15	11	6
Cc1ccc(NC(=O)CSc2nc3ccccc3c(=O)n2CCCN2CCCCC2)cc1Cl	-70	·	-60	23*	0	35	45*	55*
CC(=O)Nc1ccc(S(=O)(=O)Nc2nc(C)cc(-n3nc(C)cc3C)n2)cc1	-21	5	-6	22*	1	10	10	9
COc1ccc(NC(=O)CN2C(=O)N(C)Cc3ccccc32)c(C)c1	2	·	-3	0	1	2	·	·
O=C(c1ccc(OCC2CCCO2)cc1)N1CCN(c2ccccc2)CC1 (configuration not stated)	8	2	-19	6	0	4	·	·
COc1cccc(/C(C#N)=C/c2c(-c3ccc(Cl)cc3)nc3c(C)cccn23)c1	0	2	-4	23*	0	11	4	2
O=C1CCC(C(=O)OCC(=O)C23CC4CC(CC(C4)C2)C3)N1 (configuration not stated)	22	0	-2	23*	3	4	-2	1
CCCc1[nH]nc2c1C(c1ccsc1)C(C#N)=C(N)O2 (configuration not stated)	15	·	-2	40*	1	1	38*	22*
CCc1ccc(/C=C\C(=O)N2CCc3ccccc3C2)cc1	-21	11	-28	21*	3	-4	9	10
COCCN(C(=O)c1csnn1)C(C(=O)NC1CCCCC1)c1sccc1C (configuration not stated)	-18	5	-7	7	-1	2	·	·
c1ccc(CNc2nc(N3CCN(Cc4ccccc4)CC3)nc3ccccc23)cc1	24	·	14	·	·	·	·	·
OC(COc1ccc2c(c1)CCC2)CN1CCN(c2ccccc2F)CC1 (configuration not stated)	-25	10	-30	26*	1	-10	13	16
